Measured values taken from publication PMC3873039 (Anti-Cancer Agents in Medicinal Chemistry, 2013).

Key:
U937 [1] = assay: NucView caspase 3 activity assay by flow cytometry; format: cell-based, human; conditions: for EC50: Homo sapiens, U-937, 24 h, read-out: AP50 (50% induction of apoptosis), Caspase 3 activity assay (C3); for The lowest dose of polyphenols at which there was a significant induction of apoptosis compared to the vehicle control: U937, caspase 3 activity, 24 h, p<0.05
Method in brief: (§1)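 Seeded at 0.5 x 10⁶ cells/well and treated 24 h, with series of 0–50 or 0–250 µM depending on compound. Normalized to vehicle (0% apoptosis). Mean ± STD, three independent experiments in triplicate. One-way ANOVA/Tukey, p<0.05. AP50 = concentration giving 50% apoptotic cells.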

HL60 [2] = assay: CellTiter-Glo luminescent cell viability assay; format: cell-based, human; conditions: HL60, 24 h, doses 0, 2, 10, 50, 250, 500 µM, p<0.05
Method in brief: (§2)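 Cells grown in RPMI 1640 with 10% FBS, 1.5 mM L-glutamine and penicillin/streptomycin at 37 °C, 5% CO2. Seeded at 2.5 x 10³ cells/well and exposed 24 h to ethanol-dissolved test compound (0, 2, 10, 50, 250, 500 µM) with 0.1% ethanol vehicle. ATP luminescence normalized to vehicle (100%). IC50 taken from linear regression. Lowest significant dose set by one-way ANOVA/Tukey, p<0.05. Triplicates, three independent experiments.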

U937 [3] = assay: Hoechst 33342 nuclear morphological analysis of apoptosis; format: cell-based; conditions: Homo sapiens, U-937, 24 h, read-out: AP50 (50% induction of apoptosis), Hoechst 33342 staining (Hoe)
Method in brief: (§3)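 Seeded at 0.5 x 10⁶ cells/well in 12-well plates and treated 24 h. Cells were pelleted (400 g, 5 min, 4 °C), washed in PBS, fixed in 4% paraformaldehyde, cytospun, air-dried, then stained with 10 μg/ml Hoechst 33342 for 10 min in the dark. Fluorescence microscopy: 200 cells counted, scored by condensed/intense nuclei, shrinkage, blebbing and apoptotic bodies. % apoptotic nuclei calculated. AP50 = concentration giving 50% apoptotic cells.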

KG1a [4] = assay: as above; format: cell-based; conditions: Homo sapiens, KG-1a, 24 h, read-out: AP50 (50% induction of apoptosis), Hoechst 33342 staining (Hoe)
Method in brief: as §3

HL60 [5] = assay: Cell cycle analysis, propidium iodide flow cytometry; format: cell-based, human; conditions: HL60, IC50 dose, 24 h
Method in brief: (§4)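 Seeded at 0.5 x 10^6 cells per well in 12-well plates and treated 24 h at the IC50 concentration of each test compound from CellTiter-Glo. Cells were pelleted (400 g, 5 min), PBS-washed and fixed in 80% ethanol overnight at -20 °C. Staining used 50 µg/mL PI plus RNase overnight at 4 °C.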

KG1a [6] = assay: CellTiter-Glo luminescent cell viability assay; format: cell-based, human; conditions: 24 h; for IC50: Homo sapiens, KG-1a, read-out: IC50 (50% inhibition of cellular proliferation); for The lowest dose of polyphenols at which there was a significant inhibition of cell proliferation compared to the vehicle control: KG1a, doses 0, 2, 10, 50, 250, 500 µM, p<0.05
Method in brief: as §2

JURKAT [7] = assay: Cell cycle analysis, propidium iodide flow cytometry; format: cell-based, human; conditions: IC50 dose, 24 h, p<0.05
Method in brief: as §4

JURKAT [8] = assay: CellTiter-Glo luminescent cell viability assay; format: cell-based, human; conditions: 24 h, doses 0, 2, 10, 50, 250, 500 µM, p<0.05
Method in brief: as §2

CCRF-CEM [9] = assay: Hoechst 33342 nuclear morphological analysis of apoptosis; format: cell-based; conditions: Homo sapiens, 24 h, read-out: AP50 (50% induction of apoptosis), Hoechst 33342 staining (Hoe)
Method in brief: as §3

KG1a [10] = assay: Cell cycle analysis, propidium iodide flow cytometry; format: cell-based, human; conditions: IC50 dose, 24 h
Method in brief: as §4

JURKAT [11] = assay: NucView caspase 3 activity assay by flow cytometry; format: cell-based, human; conditions: 24 h; for EC50: Homo sapiens, Jurkat, read-out: AP50 (50% induction of apoptosis), Caspase 3 activity assay (C3); for The lowest dose of polyphenols at which there was a significant induction of apoptosis compared to the vehicle control: JURKAT, caspase 3 activity, p<0.05
Method in brief: as §1

JURKAT [12] = assay: Hoechst 33342 nuclear morphological analysis of apoptosis; format: cell-based; conditions: Homo sapiens, 24 h, read-out: AP50 (50% induction of apoptosis), Hoechst 33342 staining (Hoe)
Method in brief: as §3

non-tumor cells (CD34+) [13] = assay: NucView caspase 3 activity assay by flow cytometry; format: cell-based; conditions: 24 h; for EC50: read-out: AP50 (50% induction of apoptosis), Caspase 3 activity assay (C3); for The lowest dose of polyphenols at which there was a significant induction of apoptosis compared to the vehicle control: CD34+ non-tumour control cells, caspase 3 activity, p<0.05
HL60 [14] = assay: NucView caspase 3 activity assay by flow cytometry; format: cell-based, human; conditions: for The lowest dose of polyphenols at which there was a significant induction of apoptosis compared to the vehicle control: HL60, caspase 3 activity, 24 h, p<0.05; for EC50: Homo sapiens, HL-60, 24 h, read-out: AP50 (50% induction of apoptosis), Caspase 3 activity assay (C3)
Method in brief: as §1

HL60 [15] = assay: Hoechst 33342 nuclear morphological analysis of apoptosis; format: cell-based; conditions: Homo sapiens, HL-60, 24 h, read-out: AP50 (50% induction of apoptosis), Hoechst 33342 staining (Hoe)
Method in brief: as §3

non-tumor cells (CD34+) [16] = assay: Hoechst 33342 nuclear morphological analysis of apoptosis; format: cell-based; conditions: 24 h, read-out: AP50 (50% induction of apoptosis), Hoechst 33342 staining (Hoe)
Method in brief: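 CD34+ cells treated 24 h across the IC25–IC50 range, then pelleted (400 g, 4 °C) and fixed in 4% paraformaldehyde/PBS. Cytospins were air-dried and stained with 10 μg/ml Hoechst 33342 for 10 min in the dark, then viewed by fluorescence microscopy. 200 cells were scored per sample as % apoptotic nuclei (shrinkage, blebbing, chromatin condensation, apoptotic bodies). AP50 = concentration giving 50% apoptosis.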

MOLT-3 = assay: Cell cycle analysis, propidium iodide flow cytometry; format: cell-based, human; conditions: MOLT-3, IC50 dose, 24 h; vehicle control G0/G1 = 64.5%
Method in brief: as §4

U937 [17] = assay: CellTiter-Glo luminescent cell viability assay; format: cell-based, human; conditions: U937, 24 h, doses 0, 2, 10, 50, 250, 500 µM, p<0.05
Method in brief: as §2

K562 [18] = assay: CellTiter-Glo luminescent cell viability assay; format: cell-based, human; conditions: K562, 24 h, doses 0, 2, 10, 50, 250, 500 µM, p<0.05
Method in brief: as §2

K562 [19] = assay: NucView caspase 3 activity assay by flow cytometry; format: cell-based, human; conditions: for EC50: Homo sapiens, K562, 24 h, read-out: AP50 (50% induction of apoptosis), Caspase 3 activity assay (C3); for The lowest dose of polyphenols at which there was a significant induction of apoptosis compared to the vehicle control: K562, caspase 3 activity, 24 h, p<0.05
Method in brief: as §1

[20] = test system: non-tumor progenitor cells (CD34+); assay: Cell cycle analysis, propidium iodide flow cytometry; format: cell-based; conditions: 24 h, within the IC50 ranges used to treat the leukemic cell lines
U937 [21] = assay: Cell cycle analysis, propidium iodide flow cytometry; format: cell-based, human; conditions: U937, IC50 dose, 24 h; vehicle control G0/G1 = 44.03%
Method in brief: as §4

THP-1 = assay: as above; format: cell-based, human; conditions: THP-1, IC50 dose, 24 h; vehicle control G0/G1 = 42.3%
Method in brief: as §4

CCRF-CEM [22] = assay: CellTiter-Glo luminescent cell viability assay; format: cell-based, human; conditions: 24 h, doses 0, 2, 10, 50, 250, 500 µM, p<0.05
Method in brief: as §2

Row | EC50 (U937 [1]) | EC50 (U937 [3]) | EC50 (KG1a [4]) | EC50 (CCRF-CEM [9]) | EC50 (JURKAT [11]) | EC50 (JURKAT [12]) | EC50 (HL60 [14]) | EC50 (HL60 [15]) | Structure (SMILES) | The lowest dose of polyphenols at which there was a significant induction of apoptosis compared to the vehicle control (U937 [1]) | The lowest dose of polyphenols at which there was a significant inhibition of cell proliferation compared to the vehicle control (HL60 [2]) | IC50 (KG1a [6]) | The lowest dose of polyphenols at which there was a significant inhibition of cell proliferation compared to the vehicle control (KG1a [6]) | Phase of cell cycle accumulation (JURKAT [7]) | The lowest dose of polyphenols at which there was a significant inhibition of cell proliferation compared to the vehicle control (JURKAT [8]) | The lowest dose of polyphenols at which there was a significant induction of apoptosis compared to the vehicle control (JURKAT [11]) | EC50 (non-tumor cells (CD34+) [13]) | The lowest dose of polyphenols at which there was a significant induction of apoptosis compared to the vehicle control (non-tumor cells (CD34+) [13]) | The lowest dose of polyphenols at which there was a significant induction of apoptosis compared to the vehicle control (HL60 [14]) | EC50 (non-tumor cells (CD34+) [16]) | Percentage of cells in G0/G1 phase of cell cycle (significant accumulation) (MOLT-3) | further results
1 | 60 µM | 140 µM | > 500 µM | 250 µM | > 250 µM | > 500 µM | > 250 µM | > 500 µM | O=C(O)c1cc(O)c2c(c1)C(=O)c1cccc(O)c1C2=O [Rhein] | 50 µM | 50 µM | 169 µM | 50 µM | S-phase | 50 µM | 50 µM | > 250 µM | 50 µM | 50 µM | > 500 µM | G0/G1=72% | Percentage of cells in G0/G1 phase of cell cycle (significant accumulation) (HL60 [5]; vehicle control G0/G1 = 56.8%): G0/G1=65%; Percentage of cells in G0/G1 phase of cell cycle (significant accumulation) (KG1a [10]; vehicle control G0/G1 = 44.6%): G0/G1 =49%; The lowest dose of polyphenols at which there was a significant inhibition of cell proliferation compared to the vehicle control (U937 [17]): 50 µM; The lowest dose of polyphenols at which there was a significant inhibition of cell proliferation compared to the vehicle control (K562 [18]): 50 µM; EC50 (K562 [19]): > 250 µM; The lowest dose of polyphenols at which there was a significant induction of apoptosis compared to the vehicle control (K562 [19]): 50 µM; Cell cycle arrest in non-tumour control cells [20]: No Arrest <50µM; Percentage of cells in G0/G1 phase of cell cycle (significant accumulation) (U937 [21]): G0/G1 =55%; Percentage of cells in G0/G1 phase of cell cycle (significant accumulation) (THP-1): G0/G1 =47%; The lowest dose of polyphenols at which there was a significant inhibition of cell proliferation compared to the vehicle control (CCRF-CEM [22]): 50 µM
2 | 200 µM | 225 µM | 360 µM | 200 µM | 250 µM | 310 µM | 40 µM | 50 µM | C(=C\c1ccccc1)/c1ccccc1 [Trans-Stilbene, Trans-stilbene] | 50 µM | 50 µM | 250 µM | 50 µM | S-phase | 50 µM | 50 µM | > 500 µM | 250 µM | 50 µM | > 500 µM | G0/G1 = 69% | Percentage of cells in S phase of cell cycle (significant accumulation) (HL60 [5]; vehicle control S = 33.6%): S =41.9%; Percentage of cells in G2/M phase of cell cycle (significant accumulation) (KG1a [10]; vehicle control G2/M = 18.7%): G2/M =23.7%; The lowest dose of polyphenols at which there was a significant inhibition of cell proliferation compared to the vehicle control (U937 [17]): 50 µM; The lowest dose of polyphenols at which there was a significant inhibition of cell proliferation compared to the vehicle control (K562 [18]): 50 µM; EC50 (K562 [19]): > 500 µM; The lowest dose of polyphenols at which there was a significant induction of apoptosis compared to the vehicle control (K562 [19]): 50 µM; Cell cycle arrest in non-tumour control cells [20]: No Arrest ≤500µM; Percentage of cells in G0/G1 phase of cell cycle (significant accumulation) (U937 [21]): G0/G1 =62%; Percentage of cells in G0/G1 phase of cell cycle (significant accumulation) (THP-1): G0/G1 =53%; The lowest dose of polyphenols at which there was a significant inhibition of cell proliferation compared to the vehicle control (CCRF-CEM [22]): 50 µM
